Substitutions are numbered along the chain they refer to. Calls of active or inactive are those of the source. The rule behind the calls is not given here.
Columns and labels:
[1] = tested on: T1, Retinoic acid receptor RXR-alpha (Homo sapiens), P19793 [V298S]; assay: Antagonist activity against RXRalpha V298S mutant (unknown origin) expressed in human HEK293T cells assessed as inhibition of 9-cis-RA-induced receptor transactivation at 1 uM after 18 hrs by luciferase reporter gene based mammalian one-hybrid assay; format: cell-based; settings: HEK-293T
T1 sequence (whole entry): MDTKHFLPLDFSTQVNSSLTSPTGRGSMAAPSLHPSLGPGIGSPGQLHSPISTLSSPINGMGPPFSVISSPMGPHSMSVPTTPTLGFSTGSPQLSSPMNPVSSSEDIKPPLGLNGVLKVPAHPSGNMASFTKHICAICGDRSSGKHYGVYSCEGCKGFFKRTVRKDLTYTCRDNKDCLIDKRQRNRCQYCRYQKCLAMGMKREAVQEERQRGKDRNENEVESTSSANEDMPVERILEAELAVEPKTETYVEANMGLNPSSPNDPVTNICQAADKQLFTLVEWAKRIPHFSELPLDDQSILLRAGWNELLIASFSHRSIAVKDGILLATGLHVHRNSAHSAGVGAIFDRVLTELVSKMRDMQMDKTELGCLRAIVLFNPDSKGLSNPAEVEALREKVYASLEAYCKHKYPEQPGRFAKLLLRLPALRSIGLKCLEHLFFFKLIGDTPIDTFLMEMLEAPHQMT
Procedure, shortened: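 The pG5-Luc reporter was cotransfected with pBind-RXRα/V298S (Gal4-fusion construct) into HEK-293T cells. Cells were then exposed to the indicated compounds for 18 h, and luciferase reporter activity was measured.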

[2] = tested on: T2, Retinoic acid receptor RXR-alpha (Homo sapiens), P19793 [F313A]; settings: HEK-293T, 1 uM
T2 sequence (whole entry): T1 sequence (whole entry) with S298V, F313A

[3] = tested on: T3, Retinoic acid receptor RXR-alpha (Homo sapiens), P19793 [C432W]; settings: HEK-293T, 1 uM
T3 sequence (whole entry): T1 sequence (whole entry) with S298V, C432W

[4] = tested on: T4, Retinoic acid receptor RXR-alpha (Homo sapiens), P19793 [A272W]; settings: HEK-293T, 1 uM
T4 sequence (whole entry): T1 sequence (whole entry) with A272W, S298V

[5] = molecular target: T5, Retinoic acid receptor RXR-alpha (Homo sapiens) (UniProt P19793); assay: Antagonist activity against Myc-tagged RXRalpha ligand binding domain (unknown origin) expressed in human MCF7 cells assessed as inhibition of 9-cis-RA-induced receptor transactivation at 10 uM after 18 hrs by luciferase reporter gene based mammalian one-hybrid assay; format: cell-based
T5 sequence (whole entry): T1 sequence (whole entry) with S298V
Procedure, shortened: (§1)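 MCF-7 cells co-transfected with pG5-Luc reporter and pBind-RXRα-LBD. […] Read-out was dual-luciferase, with firefly normalized to Renilla for transfection efficiency. Single-concentration tests used 10 μM. Mean ± SD.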

[6] = molecular target: T5, Retinoic acid receptor RXR-alpha (Homo sapiens); assay: Antagonist activity against Myc-tagged RXRalpha ligand binding domain (unknown origin) expressed in human MCF7 cells assessed as inhibition of 9-cis-RA-induced receptor transactivation after 18 hrs by luciferase reporter gene based mammalian one-hybrid assay; format: cell-based; procedure, shortened: as §1

Row | inhibition [5] | inhibition [6] | Compound | inhibition [1] | inhibition [2] | inhibition [3] | inhibition [4]
1 |  |  | CCCOc1cc2c(cc1C(=C1CC1)c1ccc(C(=O)O)cc1)C(C)(C)CCC2(C)C | Active | Active | inactive | inactive
2 |  |  | CCCCCOc1cc2c(cc1-c1cc(/C=C/C(=O)O)ccc1O)C(C)(C)CCC2(C)C | Active |  |  | 
3 | Active | Dose-dependent effect | CCC(Sc1nc2ccccc2s1)C(=O)N/N=C/c1c(O)ccc2ccccc12 (configuration not stated) |  |  |  | 

From ChEMBL document CHEMBL3352174, “Identification of a New RXRα Antagonist Targeting the Coregulator-Binding Site” (ACS Med Chem Lett, 2014)
